In brackets after ≈: the same amount, converted by molar mass. Activity calls are given as the source filed them. No cut-off for these calls is given here.
What was measured:
[1] = biological target: T1, Sortase A (Staphylococcus aureus, UniProt Q9S446, DELTAN24); experiment: Inhibition of Staphylococcus aureus SrtA delta N24 mutant expressed in Escherichia coli BL21 (DE3) using Abz-LPATG-Dnp substrate incubated for 20 mins by FRET-based assay
Summary of the method: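 His-tagged SrtAΔN24 (1 µM) was preincubated 20 min at rt with compound (0.2–100 µM) in 50 mM Tris-HCl pH 7.5, 150 mM NaCl, 5 mM CaCl2. Abz-LPATG-Dnp was added at 10 µM and fluorescence (ex 309 / em 420 nm) was read each minute for 20 min. IC50 came from a sigmoidal fit. Technical triplicates, three independent experiments.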

[2] = biological target: T1, Sortase A; experiment: Inhibition of Staphylococcus aureus SrtA delta N24 mutant expressed in Escherichia coli BL21 (DE3) assessed as reduction in IsdA (64 to 323 residues) transpeptidation incubated for 20 mins by SDS-PAGE analysis
Summary of the method: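 His-tagged SrtAΔN24 (100 µg) was preincubated 20 min at rt with compound (1–25 µM) in 50 mM Tris-HCl pH 7.5, 150 mM NaCl, 5 mM CaCl2. IsdA64-323 (150 µg) and 3 mM Gly3 were then added for 1.5 hr at 37 °C. […] Three independent experiments.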

[3] = test system: Staphylococcus aureus; experiment: Antibacterial activity against Staphylococcus aureus subsp. aureus str. Newman assessed as reduction in bacterial growth incubated for 24 hrs; type: functional
Summary of the method: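 Overnight culture diluted 1:1000 in TSB, grown to A600 0.6-0.8, then diluted 1:400 in TSB. Aliquots incubated with the compound at a range of concentrations. A600 read every 1 hr for 24 hr to build growth curves. Technical triplicates per point; three independent experiments.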

[4] = test system: Sortase A (Staphylococcus aureus), Q9S446 [UNDEFINED MUTATION]; experiment: Inhibition of SrtA delta N24 mutant in Staphylococcus aureus subsp. aureus str. Newman reduction in abundance of anchored SpA at 100 uM by FITC-labeled human IgG fluorescence based assay
Summary of the method: (§1)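 Newman wild type and ΔsrtA were diluted 1:1000 in TSB and grown at 37 °C with inhibitor until A600 reached 1.0. Cells were PBS-washed, labelled with FITC-human IgG for 30 min at rt, and washed again before fluorescence was read. Triplicate wells, three independent experiments, unpaired two-tailed t-test.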

[5] = test system: Sortase A (Staphylococcus aureus), Q9S446 [UNDEFINED MUTATION]; experiment: Covalent binding affinity to Staphylococcus aureus SrtA delta N24 mutant assessed as induction of m/z shift incubated for 12 hrs by ESI-LC/MS analysis
Summary of the method: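 His-tagged SrtAΔN24 preincubated 12 hr with or without a 10-fold excess of compound. Diluted in 50% acetonitrile / 0.2% formic acid, run on a C8 column with a 10–90% acetonitrile gradient over 11 min, then ESI-TOF MS. MTSET served as the covalent reference.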

[6] = test system: Sortase A (Staphylococcus aureus), Q9S446 [UNDEFINED MUTATION]; experiment: Covalent inhibition of Staphylococcus aureus SrtA delta N24 mutant expressed in Escherichia coli BL21 (DE3) assessed as reduction in IsdA (64 to 323 residues) transpeptidation incubated for 20 mins followed by 10 fold compound dilution by SDS-PAGE analysis
[7] = test system: Sortase A (Staphylococcus aureus), Q9S446 [UNDEFINED MUTATION]; experiment: Inhibition of SrtA delta N24 mutant in Staphylococcus aureus subsp. aureus str. Newman reduction in abundance of anchored SpA by FITC-labeled human IgG fluorescence based assay; summary of the method: as §1
[8] = test system: Sortase A (Staphylococcus aureus), Q9S446 [UNDEFINED MUTATION]; experiment: Inhibition of SrtA delta N24 mutant in Staphylococcus aureus subsp. aureus str. Newman reduction in abundance of anchored SpA by Western blot analysis
Summary of the method: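 Newman was diluted 1:1000 and grown at 37 °C with inhibitor to A600 3.0. Cells were PBS-washed and digested with lysozyme for 30 min at 37 °C. Protoplasts were removed and the supernatant (cell wall fraction) was separated by SDS-PAGE and immunoblotted for SpA, with ClpP as the loading control. Three independent experiments.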

[9] = Solubility in PBS in presence of 1% DMSO by LC/MS analysis; type: physicochemical; details: PBS with 1% DMSO
[10] = test system: Sortase A (Staphylococcus aureus), Q9S446 [UNDEFINED MUTATION]; experiment: Reversible inhibition of Staphylococcus aureus SrtA delta N24 mutant expressed in Escherichia coli BL21 (DE3) assessed as reduction in IsdA (64 to 323 residues) transpeptidation incubated for 20 mins followed by 10 fold compound dilution by SDS-PAGE analysis
[11] = test system: Sortase A (Staphylococcus aureus), Q9S446 [UNDEFINED MUTATION]; experiment: Time dependent inhibition of Staphylococcus aureus SrtA delta N24 mutant expressed in Escherichia coli BL21 (DE3) assessed as reduction in IsdA (64 to 323 residues) transpeptidation by SDS-PAGE analysis
[12] = test system: Sortase A (Staphylococcus aureus), Q9S446 [UNDEFINED MUTATION]; experiment: Binding affinity to Staphylococcus aureus SrtA delta N24 mutant expressed in Escherichia coli BL21 (DE3 assessed as attenuation of NMR signals by CPMG-NMR analysis
Summary of the method: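 NMR titration in 20 mM sodium phosphate pH 7.4, 100 mM NaCl, 2% DMSO, at 25 °C on a 600 MHz spectrometer with a cryoprobe.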

[13] = test system: Sortase A (Staphylococcus aureus), Q9S446 [UNDEFINED MUTATION]; experiment: Effect on structural folding of Staphylococcus aureus SrtA delta N24 mutant expressed in Escherichia coli BL21 (DE3 assessed as induction of gross structural perturbations by CD spectroscopy
Summary of the method: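 SrtAΔN24 at 10 µM was incubated with compound dissolved in methanol, and CD spectra were recorded. Two independent experiments.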

[14] = test system: Sortase A (Staphylococcus aureus), Q9S446 [UNDEFINED MUTATION]; experiment: Inhibition of Staphylococcus aureus SrtA delta N24 mutant expressed in Escherichia coli BL21 (DE3) using Abz-LPATG-Dnp substrate incubated for 20 mins in presence of 0.01% v/v Triton X-100 by FRET-based assay
[15] = test system: Staphylococcus aureus; experiment: Antibiofilm activity against Staphylococcus aureus subsp. aureus str. Newman assessed as reduction in biofilm biomass at 25 to 100 uM incubated for 18 hrs by Crystal violet staining assay; type: functional, organism-based
Summary of the method: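 Overnight culture diluted 1:100 in TSB, plated in quadruplicate with inhibitor, and held static at 37 °C for 18 hr. Wells rinsed with PBS, and the dried, fixed biofilm stained with 0.1% crystal violet for 15 min. Stain dissolved in 30% acetic acid and absorbance read at 595 nm. Three independent experiments.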

| SMILES | IC50 [1] [µM] | IC50 [2] [µM] | MIC [3] [mg/L] | also measured |
| --- | --- | --- | --- | --- |
| CCCCn1c(=O)sn(-c2cccc3ccccc23)c1=O | 0.9 | 12.6 | 100 (≈ 333 µM) | – |
| O=c1sn(-c2cccc3c2CCC3)c(=O)n1Cc1ccccc1 | 4.4 | 45.6 | > 100 | – |
| CC(C)n1c(=O)sn(Cc2ccccc2)c1=O | > 100 | > 50 | 6.2 (≈ 24.8 µM) | – |
| O=c1sn(Cc2ccccc2)c(=O)n1-c1cccc(F)c1 | > 100 | > 50 | 12.5 (≈ 41.3 µM) | – |
| Cc1noc(C)c1-n1sc(=O)n(C(C)C)c1=O | 12.6 | > 50 | > 100 | – |
| CCCNC1=C(c2ccccc2)C(=O)C2C(/C=C/S(=O)(=O)c3ccccc3)=CC=CC2C1=O (centres undefined) | – | – | – | inhibition [4]: inactive |
| COc1ccc(Cn2c(=O)sn(-c3c(C)noc3C)c2=O)cc1 | 1.2 | 5 | > 100 | – |
| O=c1sn(-c2cccc3ccccc23)c(=O)n1Cc1ccccc1O | 1.3 | 32.2 | > 100 | – |
| Cc1ccc(Cn2c(=O)sn(Cc3ccccc3)c2=O)cc1 | 5.1 | 35.7 | 12.5 (≈ 40 µM) | – |
| O=c1sn(-c2cccc3ccccc23)c(=O)n1Cc1ccc(F)cc1 | 4.1 | 5.9 | 100 (≈ 284 µM) | – |
| Cc1noc(C)c1-n1sc(=O)n(Cc2ccccc2Cl)c1=O | 0.6 | 3.7 | > 100 | – |
| CCn1sc(=O)n(CCc2ccccc2)c1=O | 16.3 | > 50 | 6.2 (≈ 24.8 µM) | – |
| O=c1sn(-c2cccc3ccccc23)c(=O)n1Cc1ccc(O)cc1 | 2.6 | 4.7 | 100 (≈ 285 µM) | – |
| O=c1sn(CCc2ccccc2)c(=O)n1Cc1ccccc1 | 10.1 | 42.7 | 12.5 (≈ 40 µM) | – |
| C[N+](C)(C)CCSS(C)(=O)=O | – | – | – | Activity [5]: 120 Da; inhibition [6]: Active; inhibition [7]: Active; inhibition [8]: Active |
| Cc1ccc(Cn2c(=O)sn(-c3c(C)noc3C)c2=O)cc1 | 1.1 | 4.7 | > 100 | – |
| O=c1sn(-c2cccc3c2OCO3)c(=O)n1Cc1ccccc1 | 3.4 | 4.7 | > 100 | – |
| O=c1sn(Cc2ccccc2)c(=O)n1Cc1ccccc1 | 7 | 12.9 | 12.5 (≈ 41.9 µM) | – |
| O=c1sn(-c2cccc3ccccc23)c(=O)n1Cc1cccc(O)c1 | 1.6 | 9.2 | > 100 | – |
| Cc1noc(C)c1-n1sc(=O)n(Cc2ccccc2)c1=O | 0.8 | 4.6 | > 100 | solubility [9]: 0.144 mg/mL; Activity [5]: inactive; inhibition [10]: Active; TDI [11]: inactive; Activity [12]: Dose-dependent effect; Activity [13]: inactive; inhibition [14]: Active; inhibition [7]: Dose-dependent effect; Activity [15]: Active |
| CC(C)n1c(=O)sn(CCc2ccccc2)c1=O | > 100 | > 50 | 25 (≈ 94.6 µM) | – |

| SMILES | IC50 [1] [µM] | IC50 [2] [µM] | MIC [3] [mg/L] | also measured |
| --- | --- | --- | --- | --- |
| O=c1sn(-c2cccc3c2CCCC3)c(=O)n1Cc1ccccc1 | 6 | 31.9 | 50 (≈ 148 µM) | – |
| CCCCn1c(=O)sn(Cc2ccccc2)c1=O | 8.4 | 21.2 | 6.2 (≈ 23.5 µM) | – |
| CCn1c(=O)sn(-c2c(C)noc2C)c1=O | 1.5 | 6.3 | > 100 | – |
| O=c1sn(C2CCCC2)c(=O)n1C1CCCCC1 | 10.2 | > 50 | 6.2 (≈ 23.1 µM) | – |
| CCn1c(=O)sn(-c2cccc3ccccc23)c1=O | 0.7 | 8.2 | > 100 | – |
| O=c1sn(-c2cccc3ccccc23)c(=O)n1Cc1ccc(Cl)cc1 | 0.7 | 23.1 | 100 (≈ 271 µM) | – |
| O=c1sn(Cc2ccccc2)c(=O)n1Cc1ccc(Cl)c(Cl)c1 | 2.9 | 19.7 | 12.5 (≈ 34 µM) | – |
| O=c1sn(Cc2ccccc2)c(=O)n1CCCl | 2 | 16.7 | 25 (≈ 92.3 µM) | – |
| Cn1c(=O)sn(Cc2ccccc2)c1=O | 3.5 | 23.6 | 12.5 (≈ 56.2 µM) | – |
| CCCCn1c(=O)sn(-c2c(C)noc2C)c1=O | 1.1 | 4.1 | > 100 | – |
| O=c1sn(CCc2ccccc2)c(=O)n1C1CCCCC1 | > 100 | > 50 | 12.5 (≈ 41.1 µM) | – |
| CCn1sc(=O)n(Cc2ccc(C)cc2)c1=O | 16.7 | > 50 | 6.2 (≈ 24.8 µM) | – |
| CCCCn1sc(=O)n(CCCC)c1=O | 43.9 | > 50 | 3.1 (≈ 13.5 µM) | – |
| Cn1c(=O)sn(-c2cccc3ccccc23)c1=O | 0.8 | 8 | 100 (≈ 387 µM) | – |
| O=c1sn(-c2cccc3ccccc23)c(=O)n1Cc1ccc(Cl)c(Cl)c1 | 0.9 | 14.4 | 50 (≈ 124 µM) | – |
| Cc1noc(C)c1-n1sc(=O)n(Cc2ccc(Cl)cc2)c1=O | 1 | 4.1 | > 100 | – |
| Cc1ccc(Cn2c(=O)sn(-c3cccc4ccccc34)c2=O)cc1 | 1.2 | 12.6 | 100 (≈ 287 µM) | – |
| O=c1sn(Cc2ccccc2)c(=O)n1Cc1ccccc1Cl | 3.4 | 28 | 12.5 (≈ 37.6 µM) | – |
| Cc1noc(C)c1-n1sc(=O)n(Cc2ccc(Cl)c(Cl)c2)c1=O | 0.9 | 3.4 | > 100 | – |
| CCn1sc(=O)n(Cc2ccc(Cl)cc2)c1=O | 8.7 | > 50 | 6.2 (≈ 22.9 µM) | – |
| O=c1sn(-c2cccc3ccccc23)c(=O)n1CCc1ccccc1 | 0.6 | 27.5 | > 100 | – |

Source: ChEMBL document CHEMBL4619779, “Tideglusib and Its Analogues As Inhibitors of Staphylococcus aureus SrtA” (J Med Chem, 2020)
